Rows were chosen to be rich in hits. Some 2.4% of all compounds tested hit in one or more screens of this group.
SIAE primary: inhibitors of human sialic acid acetylesterase SIAE. inhibition, % at 9.66 µM. 370,000 tested, 0.69% active. Q9HAT2. SIAE FP-Rh probe binding, fluorescence polarization;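 active = inhibition above a cutoff: mean of compounds within the control limits plus 3 SD of those, cut at about 17% in these data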;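 note: 0% = plate median of compound wells and 100% = probe without SIAE protein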
TCR-CD3 inh: human TCR-CD3 binding inhibition | 360,000 tested, 0.37% active | inhibition, % at 9.4 µM | TAMRA-labeled TCR probe fluorescence, biochemical; in the data active = inhibition above about 19%;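 note: recombinant mutant TCR 2C K166C tagged with TAMRA read by polarization; 0% = receptor in buffer alone and 100% = receptor with positive control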
Apaf-1 inh: human Apaf-1 inhibition; O14727; reconstituted apoptosome caspase-3 activity, DEVD-Rh110 fluorescence; inhibition, % at 20 µM; 330,000 tested, 0.71% active; AID 489030; active = inhibition of at least 40% at 20 µM;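 note: plate controls were DMSO wells for no effect and DEVD-CHO caspase inhibitor wells for full effect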
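System: Apoptosome proteins | Medium: Hepes pH 7.5 with detergent and BSA | Also added: Cytochrome c trigger plus (Z-DEVD)2-Rh110 caspase-3 substrate | Incubation: 30 min compound preincubation, 50 min activation, room temperature | Detection: Rhodamine 110 fluorescence at Ex 480/Em 540 nm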
PAD4 inh: inhibitors of human PAD4. Q9UM07. recombinant PAD4, RCA probe fluorescence polarization. inhibition, % at 6.36 µM. 330,000 tested, 0.41% active. AID 485272;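 active = percent inhibition above a cutoff equal to the mean of all tested compounds plus 3 SD, cut at about 15% in these data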;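 note: 0% = PAD4 with RCA probe and DMSO and 100% = probe without PAD4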
TDP2 inh: blocks human TDP2 phosphodiesterase activity; inhibition, % at 12.8 µM; AID 720702; recombinant TDP2, T5PNP hydrolysis, p-nitrophenol absorbance 415 nm; 370,000 tested, 0.34% active; O95551;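 active = inhibition above the mean of all tested compounds plus 3 SD, set per campaign, cut at about 25% in these data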;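 note: 0% = DMSO with enzyme and 100% = buffer with substrate but no TDP2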
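test system = human TDP2 enzyme | input = TDP2 enzyme at 120 nM final | medium = 50 mM Tris-HCl pH 7.5 with Mg2+, KCl, DTT, BSA | also added = T5PNP substrate, 5 mM | times = 2 h at 37 °C | technique = epi absorbance | benchmarks = high control without enzyme, low control DMSO plus TDP2 | replication = each compound tested once, singlicate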
GSTO1 counter: counter-screen for RBBP9 inhibitors: inhibitors of human GSTO1; 300,000 tested, 1.1% active; recombinant GSTO1, activity-based probe fluorescence polarization; P78417; inhibition, % at 5.96 µM;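 active = inhibition above the campaign mean inhibition plus 3 SD, cut at about 35% in these data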;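 note: 0% = GSTO1-1 with DMSO and 100% = wells lacking GSTO1-1 enzyme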
SIAE confirm: confirmation of human SIAE inhibitors. shares compounds with SIAE primary. SIAE FP-Rh activity-based probe, fluorescence polarization. inhibition, % at 9.66 µM. 2,300 tested, 13% active. AID 1117263;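 active = mean inhibition of the replicates above the hit cutoff set in the primary screen, cut at about 17% in these data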;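 note: 0% = SIAE with DMSO and probe and 100% = probe without SIAE; inhibitors lower polarization as more probe stays unbound to SIAE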
* marks the source's active call; other numbers are inactive results; x = no result shown.

SMILES	SIAE primary	TCR-CD3 inh	Apaf-1 inh	PAD4 inh	TDP2 inh	GSTO1 counter	SIAE confirm
CCC(CC)C(=O)Nc1cccc(C(=O)Nc2ccc(S(N)(=O)=O)cc2)c1	-11	4	-4	-8	7	2	x
O=C1NN(c2ccc(Cl)cc2)C(=O)/C1=C\c1ccc(-c2cccc(C(=O)O)c2)o1	-3	5	x	x	-5	x	x
O=c1[nH][nH]c(=O)n1-c1ccccc1	20*	0	-7	0	5	3	-2
COc1ccc(OCC(O)Cn2c(Br)nc3c2c(=O)[nH]c(=O)n3C)cc1 (stereo not given)	-11	6	4	-8	4	-3	x
COCc1cc(=O)[nH]c2cc(NC(=O)C(C)(C)CCl)c(C)cc12	97*	-2	-3	-2	-4	-5	0
CC(CCc1ccccc1)NC(=O)CN1CCOc2ccccc21 (stereo not given)	5	-3	10	1	0	6	x
Cc1ccc(-n2c([S-])c(C(=O)Nc3ccc(OC(F)F)cc3)[n+]3ccc(C(=O)NCCO)cc23)cc1C	18*	-3	7	1	-1	3	-7
CC(C)OC(=O)c1cc2c(ccn2C)n1CC(=O)N(Cc1ccccc1)c1ccccc1	19*	4	25	-2	10	2	15
Nc1nc2c(ncn2[C@@H]2O[C@H](C(=O)N[C@H](Cc3ccccc3)C(=O)NC3CCCCC3)[C@@H](O)[C@H]2O)c(=O)[nH]1	32*	0	x	x	2	x	35*
CCc1nc2ccc(C(=O)N3CCN(c4cccc(C(F)(F)F)c4)CC3)cc2nc1CC	3	8	26	2	-5	0	x
Cc1ccc2sc(NNC(=O)c3cc(=O)c4ccccc4o3)nc2c1C	25*	-10	13	-5	8	9	33*
COc1cc(/C=N/NC(=O)c2ccc(CSc3nc4ccccc4[nH]3)cc2)ccc1O	19*	-7	1	-6	-10	-49	3
Cc1ccc(OC(C)C(=O)Nc2ncc(Cl)cc2Cl)c([N+](=O)[O-])n1 (stereo not given)	3	3	10	-1	-8	x	x
Nc1ccc(N2CCN(c3ccc(F)cc3)CC2)cc1	4	-1	8	-3	-6	-6	x
COC(=O)C1=CN(c2ccc(Oc3ccccc3)cc2)C(N)=C(C#N)C1c1cccc(OC)c1OC (stereo not given)	0	-2	x	x	-4	x	x
CN1c2ccccc2C2(C)CCCC3=Cc4cc([N+](=O)[O-])cc([N+](=O)[O-])c4OC312 (stereo not given)	52*	-1	4	-5	3	2	-7
CC(C)(C)NC(=S)N/N=C/c1cc(Br)c(O)c(Br)c1	4	-6	-5	1	12	-4	x
